The record followed here is ChEMBL document CHEMBL4177580, “New 5-HT1A, 5HT2A and 5HT2C receptor ligands containing a picolinic nucleus: Synthesis, in vitro and in vivo pharmacological evaluation” (Bioorg Med Chem, 2017).

Data set [1] concerns Mus musculus. Put plainly: Toxicity in Swiss albino mouse assessed as reduction in spontaneous locomotor activity at 60 mg/kg, ip dosed 60 mins before test and measured after 6 mins. In kind it is organism-based. The note with it: in vivo, 0.1 h. Put shortly: (§1)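 Spontaneous locomotion: mice dosed i.p. 60 min before being placed individually in an actometer for 30 min. Distance travelled read at 6 and 30 min. Cages cleaned with 70% ethanol between animals. One-way ANOVA with Dunnett's; mean ± SEM of one experiment.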

The target in data set [2] is T1, Adrenergic receptor alpha-2 (Rattus norvegicus, UniProt P22086+P19328+P22909).
T1 sequence (P22086 whole entry): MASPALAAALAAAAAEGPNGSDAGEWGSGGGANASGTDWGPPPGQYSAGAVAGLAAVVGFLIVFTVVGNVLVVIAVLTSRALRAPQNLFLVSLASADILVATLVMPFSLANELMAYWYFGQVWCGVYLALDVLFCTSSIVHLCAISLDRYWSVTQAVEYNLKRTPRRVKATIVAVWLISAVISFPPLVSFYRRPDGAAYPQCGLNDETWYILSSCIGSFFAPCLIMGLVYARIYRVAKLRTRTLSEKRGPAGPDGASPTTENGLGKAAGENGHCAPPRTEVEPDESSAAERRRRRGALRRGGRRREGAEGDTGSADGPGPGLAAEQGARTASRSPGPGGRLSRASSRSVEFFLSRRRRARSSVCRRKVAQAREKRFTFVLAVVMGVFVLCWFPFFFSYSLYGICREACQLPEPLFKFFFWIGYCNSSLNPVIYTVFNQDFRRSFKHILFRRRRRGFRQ
T1 sequence (P19328 whole entry): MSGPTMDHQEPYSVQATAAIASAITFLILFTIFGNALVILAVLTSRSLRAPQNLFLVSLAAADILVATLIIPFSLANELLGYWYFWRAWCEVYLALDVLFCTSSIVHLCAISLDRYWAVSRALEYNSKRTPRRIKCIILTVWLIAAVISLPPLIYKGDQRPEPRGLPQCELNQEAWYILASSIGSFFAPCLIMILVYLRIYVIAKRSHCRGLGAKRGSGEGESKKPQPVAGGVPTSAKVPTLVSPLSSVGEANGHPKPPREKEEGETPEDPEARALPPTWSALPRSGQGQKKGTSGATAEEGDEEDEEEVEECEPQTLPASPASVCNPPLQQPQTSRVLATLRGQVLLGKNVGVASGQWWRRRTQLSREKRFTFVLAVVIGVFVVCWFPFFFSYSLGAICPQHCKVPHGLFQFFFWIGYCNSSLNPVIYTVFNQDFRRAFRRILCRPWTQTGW
T1 sequence (P22909 whole entry): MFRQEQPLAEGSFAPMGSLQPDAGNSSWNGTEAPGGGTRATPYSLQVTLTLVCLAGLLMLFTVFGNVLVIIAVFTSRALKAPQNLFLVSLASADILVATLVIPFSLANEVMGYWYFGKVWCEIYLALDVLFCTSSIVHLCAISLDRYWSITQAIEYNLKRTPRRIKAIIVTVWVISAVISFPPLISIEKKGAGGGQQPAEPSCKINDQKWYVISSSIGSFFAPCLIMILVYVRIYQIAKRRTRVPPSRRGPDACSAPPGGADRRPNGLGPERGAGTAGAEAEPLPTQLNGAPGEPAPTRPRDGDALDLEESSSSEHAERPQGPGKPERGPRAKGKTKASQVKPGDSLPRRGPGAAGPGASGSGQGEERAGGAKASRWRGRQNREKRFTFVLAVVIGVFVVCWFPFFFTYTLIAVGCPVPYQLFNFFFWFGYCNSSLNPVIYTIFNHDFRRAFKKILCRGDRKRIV
Kind of data set: Displacement of [3H]RX 821002 from adrenergic alpha2 receptor in rat cerebral cortex. A general note: In a radioligand displacement assay an active substance lowers the binding of a labelled ligand.

Data set [3] relates to Mus musculus. Put plainly: Toxicity in Swiss albino mouse assessed as reduction in spontaneous locomotor activity at 7.5 mg/kg, ip dosed 60 mins before test. The settings on record: in vivo, 1 h. In kind it is organism-based. Put shortly:
as §1

In a further data set the target is D(1A) dopamine receptor (Homo sapiens, UniProt P21728). Put plainly: Displacement of [3H]SCH-23390 from human recombinant dopamine D1 receptor expressed in CHO cells. The data set is classed as cell-based.
Data set [4] deals with T2, 5-hydroxytryptamine receptor 2C (Rattus norvegicus, UniProt P08909).
T2 sequence (P08909 whole entry): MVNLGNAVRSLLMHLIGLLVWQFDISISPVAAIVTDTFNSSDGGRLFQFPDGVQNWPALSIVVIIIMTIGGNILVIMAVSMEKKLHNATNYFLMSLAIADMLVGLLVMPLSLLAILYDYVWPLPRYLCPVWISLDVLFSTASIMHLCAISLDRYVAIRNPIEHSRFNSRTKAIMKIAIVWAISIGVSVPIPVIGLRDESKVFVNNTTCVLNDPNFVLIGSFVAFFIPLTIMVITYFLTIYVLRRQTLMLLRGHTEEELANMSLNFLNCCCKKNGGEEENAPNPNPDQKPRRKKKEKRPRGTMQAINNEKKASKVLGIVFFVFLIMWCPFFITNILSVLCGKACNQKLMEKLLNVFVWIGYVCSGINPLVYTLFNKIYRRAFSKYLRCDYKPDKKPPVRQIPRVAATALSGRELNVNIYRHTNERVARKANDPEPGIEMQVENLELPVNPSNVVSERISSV
Put plainly: Displacement of [3H]mesulergine from serotonin 5-HT2C receptor in Sprague-Dawley rat brain cortex homogenates incubated for 15 mins by liquid scintillation spectrometry.

Data set [5] deals with 5-hydroxytryptamine receptor 2A (Rattus norvegicus, UniProt P14842). Put plainly: Displacement of [3H]ketanserin from serotonin 5-HT2A receptor in Sprague-Dawley rat brain cortex homogenates incubated for 15 mins by liquid scintillation spectrometry.
For data set [6], the system named is Mus musculus. Put plainly: Toxicity in Swiss albino mouse assessed as effect on motor coordination at 3.75 to 15 mg/kg, ip dosed 60 mins before test by Chimney test. In kind it is organism-based. The settings on record: in vivo, 1 h. Put shortly: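 Chimney test in male Swiss mice after i.p. dosing 60 min earlier: impairment defined as failure to climb backwards up a tube (3 cm inner diameter, 25 cm long) within 60 s. Animals pre-trained once daily for 3 days. One-way ANOVA with Dunnett's.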

In another data set the target is D(2) dopamine receptor (Homo sapiens, UniProt P14416). Kind of data set: Displacement of [3H]methyl-spiperone from human recombinant dopamine D2 receptor expressed in HEK293 cells. In kind it is cell-based.
In another data set the test system is Rattus norvegicus. Put plainly: In-vivo 5-HT1A receptor agonist activity in Wistar rat assessed as induction of lower lip retraction by measuring lower lip retraction score at 30 mg/kg, ip dosed 15 mins before test (reference value: 0.0 +/- 0.0).

Some results are limits rather than exact numbers.

Sequence of D(2) dopamine receptor (P14416 whole entry): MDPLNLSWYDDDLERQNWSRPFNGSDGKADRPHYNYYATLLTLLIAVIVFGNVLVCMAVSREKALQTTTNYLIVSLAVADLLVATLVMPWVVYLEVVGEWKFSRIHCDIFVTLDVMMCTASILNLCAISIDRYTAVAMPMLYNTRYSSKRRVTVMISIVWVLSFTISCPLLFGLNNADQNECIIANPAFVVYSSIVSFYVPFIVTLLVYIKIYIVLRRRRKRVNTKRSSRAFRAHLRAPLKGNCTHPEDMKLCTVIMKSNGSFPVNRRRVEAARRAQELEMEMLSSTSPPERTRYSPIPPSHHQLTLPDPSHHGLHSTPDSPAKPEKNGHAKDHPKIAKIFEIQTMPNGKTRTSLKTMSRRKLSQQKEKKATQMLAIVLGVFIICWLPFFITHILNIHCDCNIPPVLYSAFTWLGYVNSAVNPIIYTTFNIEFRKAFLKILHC
Sequence of 5-hydroxytryptamine receptor 2A (P14842 whole entry): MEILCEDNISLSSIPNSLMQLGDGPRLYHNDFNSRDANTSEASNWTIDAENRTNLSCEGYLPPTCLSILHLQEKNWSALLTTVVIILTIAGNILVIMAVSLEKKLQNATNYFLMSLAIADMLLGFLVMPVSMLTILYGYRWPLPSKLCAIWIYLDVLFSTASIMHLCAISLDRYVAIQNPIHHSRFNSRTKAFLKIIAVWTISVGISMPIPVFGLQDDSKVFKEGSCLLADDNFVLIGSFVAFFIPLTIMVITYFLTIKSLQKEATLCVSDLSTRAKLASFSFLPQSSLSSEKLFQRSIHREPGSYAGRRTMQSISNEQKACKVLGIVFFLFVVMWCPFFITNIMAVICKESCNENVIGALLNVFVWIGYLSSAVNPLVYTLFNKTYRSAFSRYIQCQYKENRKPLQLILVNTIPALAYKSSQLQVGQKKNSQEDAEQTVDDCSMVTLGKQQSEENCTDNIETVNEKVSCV
Sequence of D(1A) dopamine receptor (P21728 whole entry): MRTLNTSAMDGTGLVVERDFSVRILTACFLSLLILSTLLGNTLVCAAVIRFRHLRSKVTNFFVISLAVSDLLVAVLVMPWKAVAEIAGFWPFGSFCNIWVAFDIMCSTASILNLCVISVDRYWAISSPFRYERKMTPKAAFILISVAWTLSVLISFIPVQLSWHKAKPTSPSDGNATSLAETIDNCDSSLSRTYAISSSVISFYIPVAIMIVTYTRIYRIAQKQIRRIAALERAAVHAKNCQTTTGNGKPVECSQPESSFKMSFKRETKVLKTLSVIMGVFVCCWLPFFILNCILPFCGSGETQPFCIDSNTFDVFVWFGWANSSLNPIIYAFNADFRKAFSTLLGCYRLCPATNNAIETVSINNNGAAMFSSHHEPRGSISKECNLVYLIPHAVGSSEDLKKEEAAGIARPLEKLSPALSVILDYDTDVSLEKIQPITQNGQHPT

On to `O=C(NCCN1CCN(c2ccc(Cl)c(Cl)c2)CC1)c1ccccn1`, for which the Activity result in the data set on Mus musculus [1] is given as “Toxic”; with Mus musculus [3], “Non-Toxic”; with Mus musculus [6], “Non-Toxic”. Besides, the inhibitory constant (Ki) (as a rule, the equilibrium dissociation constant of an inhibitor or competing ligand from its target) is 4200 nM in [2]; 610 nM on D(1A) dopamine receptor; over 10000 nM in data set [4]; 74.1 nM in data set [5]; 250 nM at D(2) dopamine receptor. Further, the Activity_index with Rattus norvegicus turned out to be 0.1429.
